# MC4R antagonist – human MC4R antagonism in cAMP assay. inhibition, % at 6.5 µM. MC4R-expressing cells, MTII-stimulated cAMP, LANCE TR-FRET. actives 0.48% (n = 360,000). AID 540295;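 active = inhibition above its plate's cutoff, the mean of tested wells on that plate plus 3 SD, cut at about 29% in these data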;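 note: 0% = Melanotan II alone and 100% = Melanotan II plus saturating MCL0020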
# Target sequence (P32245 whole entry, looked up): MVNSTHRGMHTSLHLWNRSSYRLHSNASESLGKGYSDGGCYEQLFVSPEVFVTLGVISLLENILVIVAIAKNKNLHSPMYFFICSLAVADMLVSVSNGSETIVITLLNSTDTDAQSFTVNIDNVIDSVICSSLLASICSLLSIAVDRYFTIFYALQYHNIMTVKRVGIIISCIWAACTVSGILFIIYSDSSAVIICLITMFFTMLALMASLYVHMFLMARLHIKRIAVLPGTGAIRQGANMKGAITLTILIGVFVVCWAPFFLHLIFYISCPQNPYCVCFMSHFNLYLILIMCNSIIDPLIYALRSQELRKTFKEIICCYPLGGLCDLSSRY
#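 Material: human MC4R-expressing U2OS cells. Probe or stimulus: Melanotan II challenge. Dosing: 6.5 µM single dose. Times: 30-min compound, 1-h challenge, 1-h detection, room temperature. Technique: TR-FRET with Eu-cAMP and labeled anti-cAMP, 671 nm. Replication: singlicate.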
# beta cell repl – MIN6 beta-cell proliferation induction; MIN6 cells proliferation, ATPlite luminescence, 48 h; cells starved in 0.2% serum; 100% = growth in 10% serum; proliferation, % at 10 µM; AID 2380; actives 0.29% (n = 330,000);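 active = compounds whose signal lies at least 3.5 SD above the mean of all wells on their plate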;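 note: 0% = DMSO-treated cells in low-serum medium and 100% = 10% serum control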
# TMEM16A inh – mouse TMEM16A channel inhibition, primary screen; Q8BHY3; HEK293 TMEM16A/YFP iodide influx fluorescence, ionomycin; normalized B-score (activity score, 25-100; higher = stronger inhibition) at 10 µM; actives 1.2% (n = 310,000);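 active = ratio plate-corrected score three or more library SD toward inhibition, starting fluorescence score within five deviations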;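 note: score derived from kinetic fluorescence span divided by baseline fluorescence per well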
# ANO1 activ – mouse TMEM16A channel activation, primary screen. B-score at 10 µM. actives 0.3% (n = 340,000). HEK293 TMEM16A/YFP-H148Q/I152L, iodide quench fluorescence; stronger effect = lower value. Q8BHY3;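 active = fluorescence-ratio B-score plate-corrected deviation score at least 3 library SD below zero, with starting fluorescence score within 5 deviations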;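 note: channel opened by trigger with iodide after compound preincubation; score built on the fluorescence ratio of max minus min over baseline; more negative score means more quench and so TMEM16A activation or potentiation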
# MC4R barr agon – activates human MC4R beta-arrestin recruitment. U2OS MC4R beta-arrestin complementation, luminescence; percent of melanotan II response, DMSO zero. P32245. actives 0.98% (n = 360,000). activation, % at 8.9 µM;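 active = activation above a per-plate cutoff, the mean activation of sample wells on that plate plus 3 SD, cut at about 8% in these data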
# m5-HT2A agonist – mouse HTR2A agonism via beta-arrestin recruitment | P35363 | CHO-K1 mHTR2A beta-arrestin complementation, luminescence; percent of 30 µM serotonin response | activation, % at 7.6 µM | actives 0.66% (n = 360,000) | AID 624169;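 active = activation above a run cutoff, the mean activation of all tested compounds plus 3 SD, cut at about 14% in these data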;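 note: 0% = plate median of compound wells and 100% = 30 µM serotonin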
# cAMP nonselect – U2OS forskolin cAMP inhibition counter-screen; shares compounds with MC4R antagonist; parental U2OS, LANCE TR-FRET; inhibition, % at 6.5 µM; actives 26% (n = 1,600); AID 602193;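 active = mean inhibition over triplicates above the low-control well mean plus 3 SD, set per campaign, cut at about 13% in these data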;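 note: signal is single emission at 671 nm which falls as cellular cAMP rises; 0% = forskolin-stimulated wells and 100% = buffer without forskolin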
# MC4R antag conf – human MC4R cAMP antagonism confirmation; actives 27% (n = 1,600); inhibition, % at 6.5 µM; MC4R-expressing cells, MTII-stimulated cAMP, TR-FRET; shares compounds with MC4R antagonist; in the data active = inhibition above about 29%;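 note: 0% = agonist stimulated wells alone and 100% = agonist stimulated wells plus saturating reference antagonist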
# The depositor's hits bear a star; i = inactive; x = no result shown. This is a sample that favours compounds with a hit; in the whole collection about 3.4% have one here.
SMILES,MC4R antagonist,beta cell repl,TMEM16A inh,ANO1 activ,MC4R barr agon,m5-HT2A agonist,cAMP nonselect,MC4R antag conf
O=C(NCCc1ccccc1)C(c1cccs1)N(C(=O)CCl)c1ccc(Cl)cc1 (centres undefined),30*,-3,i,i,34*,1,-34,31*
CCOP(=O)(OCC)C(NC(=O)Nc1cccc(Cl)c1)c1ccccc1 (centres undefined),30*,-2,i,i,1,3,-1,16
COc1ccccc1N(C(C)=O)C1=C(Cl)C(=O)c2ccccc2C1=O,98*,x,x,x,-4,1,50*,13
CCOC(=O)/C(C(N)=NCC(C)C)=C(/O)c1ccccc1,5,1,i,i,0,2,x,x
O=C(OC1CCOC1=O)c1ccccc1C(=O)c1ccc(Cl)c([N+](=O)[O-])c1 (centres undefined),23,-5,x,i,0,3,x,x
COC(=O)C1=CN(Cc2ccc(OC)c(OC)c2)C=C(C(=O)OC)C1c1cccc(OC)c1OC,-4,6,i,i,-1,12,x,x
O=C(Cn1cnc2c(oc3ccccc32)c1=O)N1CCCc2ccccc21,9,-2,i,i,1,3,x,x
O=C1/C(=C/c2ccc([N+](=O)[O-])cc2)C=C(c2ccccc2)N1c1ccc(O)cc1,32*,-6,i,i,-1,-3,9,20
CCC1CCCCN1C(=O)CCNC(=O)Cn1cnc2ccccc2c1=O (centres undefined),2,-4,i,i,0,0,x,x
CCN(c1ccc(OCC(=O)OCC(=O)c2c(N)n(C)c(=O)n(C)c2=O)cc1)S(=O)(=O)c1ccccc1,42*,-6,i,i,-2,-1,9,19
COc1ccc(-c2cc(-c3ccccc3)c(C#N)c(S(C)(=O)=O)n2)cc1,30*,-7,i,i,0,-3,17*,48*
CCCCn1c(N)c(N(CC(C)C)C(=O)C2CCN(S(=O)(=O)c3ccc(Cl)cc3)CC2)c(=O)[nH]c1=O,0,2,i,i,1,0,x,x
CCOC(=O)CSc1nnc(NCC(=O)OC(C)C)c(=O)[nH]1,35*,-1,i,i,-1,7,18*,28
Cc1cc2c(Nc3ccc(C(=O)O)cc3)ncnc2s1,-5,0,i,i,1,5,x,x
O=C1C=CC(=O)N1Cc1ccncc1,9,x,x,i,-1,-1,x,x
O=C(c1ccc2ccccc2c1O)N1CCCCC1,10,x,x,x,-2,6,x,x
COc1ccc(CS(=O)(=O)/C(Cl)=C(/Cl)C(=O)Nc2ccc(OC)nc2)cc1,44*,-4,i,i,-2,-8,33*,37*
C(=C\c1ccccc1)/CN1CCN(C(CCc2ccccc2)c2nnnn2-c2ccc3c(c2)OCCO3)CC1 (centres undefined),x,x,x,x,x,-4,x,x
O=C(CNC(=O)C(c1ccccc1)c1ccccc1)OCc1ccccc1,30*,0,i,i,0,0,13,19
CC(C)OC(=O)CNc1n[nH]c(=S)[nH]c1=O,41*,x,x,i,0,1,3,13
COc1ccc(C(C)(NC(C)=O)c2nc(-c3cnc4ccccc4c3)cs2)cc1 (centres undefined),2,x,x,x,-1,-3,x,x
CC(c1ccccc1C(O)(c1ccccc1)c1ccccc1)N(C)C (centres undefined),29*,-3,i,i,4,2,-9,3
CNc1nc(NCc2ccccc2)c2ccccc2n1,3,-3,i,i,-2,-9,x,x

# Screening results deposited in PubChem BioAssay by several laboratories.
